Among the data in ChEMBL document CHEMBL1212859, “Novel aminopeptidase N (APN/CD13) inhibitors derived from 3-phenylalanyl-N'-substituted-2,6-piperidinedione” (Bioorg Med Chem, 2010) are IC50 values, retold here.

Some results are limits rather than exact numbers.

As usually defined, the IC50 is the concentration needed to halve the response being measured. Read a high IC50 as weaker potency.

The target of test [1] is 72 kDa type IV collagenase (Homo sapiens, UniProt P08253). The test is described as follows: Inhibition of MMP2 after 30 mins. The method, boiled down: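 Gelatinase A (MMP-2), synthesized substrate and inhibitor were dissolved together in 50 mmol/L sodium borate, pH 8.5, and incubated for 30 min at 37 °C. TNBS was used in the assay.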
For the next test, the target named is T1, Aminopeptidase N (Sus scrofa, UniProt P15145).
T1 sequence (P15145 whole entry): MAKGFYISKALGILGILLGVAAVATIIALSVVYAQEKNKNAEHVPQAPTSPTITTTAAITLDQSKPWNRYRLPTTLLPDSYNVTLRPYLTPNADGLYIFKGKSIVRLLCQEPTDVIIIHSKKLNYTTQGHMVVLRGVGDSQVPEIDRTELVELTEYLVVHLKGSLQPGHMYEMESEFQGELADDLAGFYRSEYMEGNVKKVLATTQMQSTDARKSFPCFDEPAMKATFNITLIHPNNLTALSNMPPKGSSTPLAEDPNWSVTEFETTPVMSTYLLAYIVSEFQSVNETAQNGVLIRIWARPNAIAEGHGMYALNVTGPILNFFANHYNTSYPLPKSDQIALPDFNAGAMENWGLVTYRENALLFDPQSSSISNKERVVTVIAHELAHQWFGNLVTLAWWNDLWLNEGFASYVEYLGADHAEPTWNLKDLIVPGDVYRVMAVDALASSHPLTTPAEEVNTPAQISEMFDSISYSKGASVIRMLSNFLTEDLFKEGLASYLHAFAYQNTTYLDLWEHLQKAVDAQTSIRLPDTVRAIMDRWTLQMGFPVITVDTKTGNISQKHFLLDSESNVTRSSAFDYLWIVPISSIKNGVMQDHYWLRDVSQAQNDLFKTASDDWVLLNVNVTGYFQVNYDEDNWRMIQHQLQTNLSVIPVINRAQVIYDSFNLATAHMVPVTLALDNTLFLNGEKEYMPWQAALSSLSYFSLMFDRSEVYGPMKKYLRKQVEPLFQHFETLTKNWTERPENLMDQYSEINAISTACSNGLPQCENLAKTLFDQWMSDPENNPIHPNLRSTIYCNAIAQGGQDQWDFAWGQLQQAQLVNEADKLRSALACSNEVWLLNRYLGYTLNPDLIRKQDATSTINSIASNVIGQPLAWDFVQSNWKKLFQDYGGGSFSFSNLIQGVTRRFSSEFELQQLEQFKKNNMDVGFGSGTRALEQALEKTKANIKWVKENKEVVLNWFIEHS
Description: Inhibition of pig kidney microsome aminopeptidase N after 30 mins by UV-vis spectrophotometric analysis. The method, boiled down:
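Enzyme was porcine kidney microsomal aminopeptidase at 4 mg/ml final, with L-Leu-p-nitroanilide as substrate. Inhibitor solutions were made in assay buffer adjusted to pH 7.5. Inhibitors were preincubated with enzyme for 30 min at room temperature.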

The test system of a further test is HL-60. Description: Cytotoxicity against human HL60 cells expressing aminopeptidase N after 72 hrs by MTT assay. Format: functional, cell-based. Particulars: HL-60, 72 h. A digest of the protocol:
(§1)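 Cells grown in RPMI1640 with 10% FBS at 37 °C under humidified 5% CO2. HL-60 cells have high APN expression and MDA-MB-231 cells have low expression. Plated at 10,000 cells/well and allowed 4 h in complete medium. Exposed for 72 h to five concentrations from 2000 down to […]. Proliferation read by MTT. Mean of three independent experiments.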

A further test relates to MDA-MB-231. Description: Cytotoxicity against human MDA-MB-231 cells after 72 hrs by MTT assay. Format: functional, cell-based. Particulars: MDA-MB-231, 72 h. The method, boiled down:
as §1
(In general: Formazan colour is commonly taken as a measure of viable cells.)

Sequence of 72 kDa type IV collagenase (P08253 whole entry): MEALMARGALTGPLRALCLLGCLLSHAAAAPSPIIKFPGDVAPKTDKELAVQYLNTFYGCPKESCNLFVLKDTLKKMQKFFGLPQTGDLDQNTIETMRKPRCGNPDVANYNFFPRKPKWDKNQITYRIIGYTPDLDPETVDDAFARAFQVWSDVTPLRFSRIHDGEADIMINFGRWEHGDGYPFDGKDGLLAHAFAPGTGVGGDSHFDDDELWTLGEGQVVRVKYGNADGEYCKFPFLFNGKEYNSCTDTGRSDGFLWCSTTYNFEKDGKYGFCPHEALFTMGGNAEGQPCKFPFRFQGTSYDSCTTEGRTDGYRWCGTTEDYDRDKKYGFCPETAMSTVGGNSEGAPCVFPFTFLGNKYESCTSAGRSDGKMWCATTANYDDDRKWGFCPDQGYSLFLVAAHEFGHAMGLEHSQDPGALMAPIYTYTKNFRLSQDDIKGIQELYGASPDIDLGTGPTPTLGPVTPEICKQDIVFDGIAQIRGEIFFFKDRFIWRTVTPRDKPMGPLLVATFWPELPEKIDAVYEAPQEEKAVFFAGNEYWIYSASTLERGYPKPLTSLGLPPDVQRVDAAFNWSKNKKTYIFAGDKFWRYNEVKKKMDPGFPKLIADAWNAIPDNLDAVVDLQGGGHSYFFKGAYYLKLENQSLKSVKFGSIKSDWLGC

On to `C[C@H](NC(=O)CN1C(=O)CC[C@H](NC(=O)[C@@H](N)Cc2ccccc2)C1=O)C(=O)OCc1ccccc1`, for which the results for the IC50 (in test [1]; against Aminopeptidase N) were 129 µM and 91.6 µM, respectively.
In the same order, the values of `CC(C)[C@H](NC(=O)CN1C(=O)CC[C@H](NC(=O)[C@@H](N)Cc2ccccc2)C1=O)C(=O)OCc1ccccc1` are 18.5 µM and 30.1 µM.
As for `CC(C)C[C@H](NC(=O)CN1C(=O)CC[C@H](NC(=O)[C@@H](N)Cc2ccccc2)C1=O)C(=O)OCc1ccccc1`, the concentration for half-maximal inhibition (IC50) came out at 121 µM in test [1] and 30.2 µM on Aminopeptidase N.
Consider `N[C@@H](Cc1ccccc1)C(=O)N[C@H]1CCC(=O)N(CC(=O)N[C@@H](Cc2ccccc2)C(=O)OCc2ccccc2)C1=O`, for which the IC50 worked out at 12 µM in test [1], 2540 µM in the test with HL-60, 6.48 µM at Aminopeptidase N and 10200 µM with MDA-MB-231.
Take `N[C@@H](Cc1ccccc1)C(=O)N[C@H]1CCC(=O)N(CC(=O)N[C@@H](CCC(=O)OCc2ccccc2)C(=O)OCc2ccccc2)C1=O`: the results for the IC50 (in test [1]; at Aminopeptidase N) were 272 µM and 91.4 µM, respectively.
In the same order, the values of `N[C@@H](Cc1ccccc1)C(=O)N[C@H]1CCC(=O)N(CC(=O)NCC(=O)O)C1=O` are 107 µM and 38.7 µM.
In the same order, the values of `C[C@H](NC(=O)CN1C(=O)CC[C@H](NC(=O)[C@@H](N)Cc2ccccc2)C1=O)C(=O)O` are 155 µM and 110 µM.
Consider `CC(C)[C@H](NC(=O)CN1C(=O)CC[C@H](NC(=O)[C@@H](N)Cc2ccccc2)C1=O)C(=O)O`, for which the IC50 in test [1] was > 1000 µM; against Aminopeptidase N it was 13.3 µM.
In the case of `CC(C)C[C@H](NC(=O)CN1C(=O)CC[C@H](NC(=O)[C@@H](N)Cc2ccccc2)C1=O)C(=O)O`, the half-inhibitory concentration (IC50) in test [1] is > 1000 µM; with HL-60, 5210 µM; against Aminopeptidase N it was 8.42 µM; in the test on MDA-MB-231, 14400 µM.
As for `N[C@@H](Cc1ccccc1)C(=O)N[C@H]1CCC(=O)N(CC(=O)N[C@@H](Cc2ccccc2)C(=O)O)C1=O`, the half-inhibitory concentration (IC50) in test [1] was 316 µM; at Aminopeptidase N, 66.4 µM.
The matching figures for `N[C@@H](Cc1ccccc1)C(=O)N[C@H]1CCC(=O)N(CC(=O)Nc2ccc(F)cc2)C1=O`: 122 µM and 252 µM.
The matching figures for `COc1ccc(NC(=O)CN2C(=O)CC[C@H](NC(=O)[C@@H](N)Cc3ccccc3)C2=O)cc1`: > 1000 µM and 178 µM.
In the case of `Cc1ccc(NC(=O)CN2C(=O)CC[C@H](NC(=O)[C@@H](N)Cc3ccccc3)C2=O)c(C)c1`, the IC50 in test [1] was determined as 8.27 µM; in the test with HL-60 it was 1970 µM; against Aminopeptidase N, 5 µM; in the test with MDA-MB-231 it was 8590 µM.
For `N[C@@H](Cc1ccccc1)C(=O)N[C@H]1CCC(=O)N(CC(=O)Nc2cccc(Cl)c2)C1=O`, the IC50 in test [1] is 60.4 µM; in the test on HL-60, 2220 µM; at Aminopeptidase N, 6.92 µM; in the test on MDA-MB-231, 9480 µM.
With `N[C@@H](Cc1ccccc1)C(=O)N[C@H]1CCC(=O)N(CC(=O)Nc2ccccc2F)C1=O`, the figures for the IC50 (in test [1]; on Aminopeptidase N) were 62.7 µM and 245 µM, respectively.
As for `N[C@@H](Cc1ccccc1)C(=O)N[C@H]1CCC(=O)N(CC(=O)Nc2ccc(Br)cc2)C1=O`, the IC50 in test [1] was found to be 71.6 µM; on Aminopeptidase N, 74 µM.
For the compound `N[C@@H](Cc1ccccc1)C(=O)N[C@H]1CCC(=O)N(CC(=O)Nc2ccc(F)c(Cl)c2)C1=O`, the half-inhibitory concentration (IC50) in test [1] came out at 131 µM; at Aminopeptidase N it was 170 µM.
`N[C@@H](Cc1ccccc1)C(=O)N[C@H]1CCC(=O)N(CC(=O)Nc2ccc(F)c(F)c2)C1=O`: the concentration for half-maximal inhibition (IC50) in test [1] was 46.9 µM; on Aminopeptidase N it was 53.4 µM.
In the same order, the values of `N[C@@H](Cc1ccccc1)C(=O)N[C@H]1CCC(=O)N(CC(=O)NCC(=O)OCc2ccccc2)C1=O` are 454 µM and 13.4 µM.
The matching figures for `NC(Cc1ccccc1)C(=O)N[C@H]1CCC(=O)N(CC(=O)NCCC(=O)OCc2ccccc2)C1=O` (single isomer, unassigned): 127 µM and 49.7 µM.
In the same order, the values of `NC(Cc1ccccc1)C(=O)N[C@H]1CCC(=O)N(CC(=O)NCCC(=O)O)C1=O` (single isomer, unassigned) are 22.7 µM and 12.8 µM.
Take `NC(Cc1ccccc1)C(=O)N[C@H]1CCC(=O)N(CC(=O)N[C@@H](CCC(=O)O)C(=O)O)C1=O` (single isomer, unassigned): the IC50 is > 1000 µM in test [1] and 12.6 µM against Aminopeptidase N.
As for `NC(Cc1ccccc1)C(=O)N[C@H]1CCC(=O)N(CC(=O)NCC(=O)NO)C1=O` (single isomer, unassigned), the results for the IC50 (in test [1]; against Aminopeptidase N) were 141 µM and 304 µM, respectively.
As to `CC(C)C[C@H](NC(=O)[C@@H](O)[C@H](N)Cc1ccccc1)C(=O)O` [UBENIMEX], the concentration for half-maximal inhibition (IC50) in test [1] worked out at 157 µM; in the test on HL-60, 1130 µM; in the test with MDA-MB-231 it was 8590 µM.
